As usually defined, the inhibition is the drop in the measured response relative to a control, in per cent.

In assay [1] the target is Receptor tyrosine-protein kinase erbB-4 (Homo sapiens) (UniProt Q15303). The experiment in a line: Inhibition of ERBB4 at 1 uM in presence of 10 uM ATP by Select Screen kinase assay relative to untreated control. The method, boiled down:
(§1)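 Single-point screen at 1 μM against a panel of 220 purified kinases, run by Invitrogen staff as a SelectScreen profiling service. Read-out is percent inhibition of kinase activity.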

Assay [2] addresses Calcium/calmodulin-dependent protein kinase type II subunit alpha (Homo sapiens) (UniProt Q9UQM7). The experiment in a line: Inhibition of CAMK2A at 1 uM in presence of 10 uM ATP by Select Screen kinase assay relative to untreated control. Put shortly: as §1
Assay [3] deals with Mast/stem cell growth factor receptor Kit (Homo sapiens), P10721 [T670I]. The experiment in a line: Inhibition of KIT T670I mutant at 1 uM in presence of 10 uM ATP by Select Screen kinase assay relative to untreated control. Put shortly:
(§2)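 Single-concentration profiling at 1 μM against a panel of 220 purified kinases, run as an outsourced SelectScreen kinase profiling service. Activity is expressed as percent inhibition.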

Assay [4] has as its target Vascular endothelial growth factor receptor 1 (Homo sapiens) (UniProt P17948). Briefly: Inhibition of FLT1 at 1 uM in presence of 100 uM ATP by Select Screen kinase assay relative to untreated control. Put shortly: as §2
Assay [5] has as its target T1, Inhibitor of nuclear factor kappa-B kinase subunit beta (Homo sapiens) (UniProt O14920).
T1 sequence (whole entry): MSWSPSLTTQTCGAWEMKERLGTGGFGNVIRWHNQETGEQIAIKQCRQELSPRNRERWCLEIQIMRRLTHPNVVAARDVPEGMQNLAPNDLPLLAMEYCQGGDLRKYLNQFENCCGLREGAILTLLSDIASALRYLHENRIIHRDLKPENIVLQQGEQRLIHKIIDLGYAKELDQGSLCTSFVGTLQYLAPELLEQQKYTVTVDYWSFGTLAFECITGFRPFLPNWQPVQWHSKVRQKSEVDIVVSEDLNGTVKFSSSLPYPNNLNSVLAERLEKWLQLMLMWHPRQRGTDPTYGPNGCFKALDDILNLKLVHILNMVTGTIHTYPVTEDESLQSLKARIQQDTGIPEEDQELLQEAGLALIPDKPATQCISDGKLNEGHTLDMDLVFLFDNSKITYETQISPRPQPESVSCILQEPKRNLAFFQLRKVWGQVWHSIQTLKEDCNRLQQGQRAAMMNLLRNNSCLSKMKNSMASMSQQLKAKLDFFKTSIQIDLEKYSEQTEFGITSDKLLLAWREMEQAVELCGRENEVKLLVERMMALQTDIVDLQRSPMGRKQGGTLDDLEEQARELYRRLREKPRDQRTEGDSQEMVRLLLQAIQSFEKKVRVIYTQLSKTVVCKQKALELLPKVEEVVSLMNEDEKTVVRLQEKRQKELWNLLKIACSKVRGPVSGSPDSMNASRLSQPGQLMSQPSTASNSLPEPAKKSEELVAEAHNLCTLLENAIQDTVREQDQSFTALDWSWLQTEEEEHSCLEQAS
Briefly: Inhibition of IKBKB at 1 uM in presence of 10 uM ATP by Select Screen kinase assay relative to untreated control. Put shortly: as §2

For assay [6], the target named is T2, Testis-specific serine/threonine-protein kinase 1 (Homo sapiens) (UniProt Q9BXA7).
T2 sequence (whole entry): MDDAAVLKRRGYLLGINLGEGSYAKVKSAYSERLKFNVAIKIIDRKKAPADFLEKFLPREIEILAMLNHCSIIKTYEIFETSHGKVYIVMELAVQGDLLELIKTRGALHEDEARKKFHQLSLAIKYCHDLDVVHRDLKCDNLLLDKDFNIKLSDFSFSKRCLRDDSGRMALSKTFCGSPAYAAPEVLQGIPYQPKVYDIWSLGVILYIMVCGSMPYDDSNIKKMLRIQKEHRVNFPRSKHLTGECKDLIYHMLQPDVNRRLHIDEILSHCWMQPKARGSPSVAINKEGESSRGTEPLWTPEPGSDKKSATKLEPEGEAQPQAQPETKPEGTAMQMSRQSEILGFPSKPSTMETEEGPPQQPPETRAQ
The experiment in a line: Inhibition of STK22D at 1 uM in presence of 10 uM ATP by Select Screen kinase assay relative to untreated control. Put shortly:
(§3)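 Commercial SelectScreen profiling panel of 220 purified kinases. Each kinase was tested at a single inhibitor concentration of 1 μM, and activity was expressed as percent inhibition.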

The target in assay [7] is Serine/threonine-protein kinase 24 (Homo sapiens) (UniProt Q9Y6E0). The experiment in a line: Inhibition of STK24 at 1 uM in presence of 100 uM ATP by Select Screen kinase assay relative to untreated control. Put shortly:
as §3

The target in assay [8] is Vascular endothelial growth factor receptor 3 (Homo sapiens) (UniProt P35916). The experiment in a line: Inhibition of FLT4 at 1 uM in presence of 10 uM ATP by Select Screen kinase assay relative to untreated control. Put shortly: as §2
The target in assay [9] is MAP kinase-activated protein kinase 2 (Homo sapiens) (UniProt P49137). Briefly: Inhibition of MAPKAPK2 at 1 uM in presence of 10 uM ATP by Select Screen kinase assay relative to untreated control. Put shortly: as §2
Assay [10] deals with Fibroblast growth factor receptor 1 (Homo sapiens) (UniProt P11362). Briefly: Inhibition of FGFR1 at 1 uM in presence of 10 uM ATP by Select Screen kinase assay relative to untreated control. The method, boiled down: as §1
The target in assay [11] is Serine/threonine-protein kinase Nek6 (Homo sapiens) (UniProt Q9HC98). The experiment in a line: Inhibition of NEK6 at 1 uM in presence of 10 uM ATP by Select Screen kinase assay relative to untreated control. Put shortly:
as §3

For assay [12], the target named is Receptor tyrosine-protein kinase erbB-2 (Homo sapiens) (UniProt P04626). Briefly: Inhibition of ERBB2 at 1 uM in presence of 10 uM ATP by Select Screen kinase assay relative to untreated control. Put shortly:
as §1

Assay [13] concerns the target Serine/threonine-protein kinase PLK3 (Homo sapiens) (UniProt Q9H4B4). Briefly: Inhibition of PLK3 at 1 uM in presence of 10 uM ATP by Select Screen kinase assay relative to untreated control. The method, boiled down:
as §3

Receptor tyrosine-protein kinase erbB-2 (Homo sapiens), sequence (P04626 whole entry): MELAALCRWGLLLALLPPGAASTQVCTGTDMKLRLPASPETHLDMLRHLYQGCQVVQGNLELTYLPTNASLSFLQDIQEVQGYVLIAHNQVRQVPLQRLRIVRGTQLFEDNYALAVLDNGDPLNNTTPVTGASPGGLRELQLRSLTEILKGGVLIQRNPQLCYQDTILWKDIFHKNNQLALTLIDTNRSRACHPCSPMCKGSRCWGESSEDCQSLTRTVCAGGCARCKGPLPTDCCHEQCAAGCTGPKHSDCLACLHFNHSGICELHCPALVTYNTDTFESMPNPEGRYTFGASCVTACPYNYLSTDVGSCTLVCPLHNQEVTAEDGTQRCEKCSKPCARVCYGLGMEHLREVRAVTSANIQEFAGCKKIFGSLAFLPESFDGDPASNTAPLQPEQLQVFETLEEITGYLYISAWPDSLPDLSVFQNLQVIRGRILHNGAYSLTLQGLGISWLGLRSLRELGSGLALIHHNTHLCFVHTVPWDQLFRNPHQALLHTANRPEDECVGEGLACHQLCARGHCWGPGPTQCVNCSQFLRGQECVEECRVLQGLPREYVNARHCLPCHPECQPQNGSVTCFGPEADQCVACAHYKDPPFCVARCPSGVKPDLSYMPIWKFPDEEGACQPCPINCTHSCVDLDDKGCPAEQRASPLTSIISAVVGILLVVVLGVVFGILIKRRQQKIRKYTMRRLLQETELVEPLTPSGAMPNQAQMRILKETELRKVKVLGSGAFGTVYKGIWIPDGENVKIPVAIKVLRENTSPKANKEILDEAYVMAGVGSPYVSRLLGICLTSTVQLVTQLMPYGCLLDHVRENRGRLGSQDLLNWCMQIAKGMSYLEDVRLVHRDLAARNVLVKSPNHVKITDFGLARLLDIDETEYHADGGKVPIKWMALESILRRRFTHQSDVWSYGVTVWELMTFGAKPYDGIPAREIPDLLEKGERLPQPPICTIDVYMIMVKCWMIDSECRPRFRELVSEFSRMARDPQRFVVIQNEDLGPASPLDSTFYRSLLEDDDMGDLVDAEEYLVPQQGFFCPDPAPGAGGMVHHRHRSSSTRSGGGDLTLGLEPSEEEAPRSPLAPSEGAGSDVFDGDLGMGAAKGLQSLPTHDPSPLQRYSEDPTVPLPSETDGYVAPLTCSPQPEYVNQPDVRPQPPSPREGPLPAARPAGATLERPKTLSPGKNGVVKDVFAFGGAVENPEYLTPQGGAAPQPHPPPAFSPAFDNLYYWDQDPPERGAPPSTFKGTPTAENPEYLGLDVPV
Vascular endothelial growth factor receptor 3 (Homo sapiens), sequence (P35916 whole entry): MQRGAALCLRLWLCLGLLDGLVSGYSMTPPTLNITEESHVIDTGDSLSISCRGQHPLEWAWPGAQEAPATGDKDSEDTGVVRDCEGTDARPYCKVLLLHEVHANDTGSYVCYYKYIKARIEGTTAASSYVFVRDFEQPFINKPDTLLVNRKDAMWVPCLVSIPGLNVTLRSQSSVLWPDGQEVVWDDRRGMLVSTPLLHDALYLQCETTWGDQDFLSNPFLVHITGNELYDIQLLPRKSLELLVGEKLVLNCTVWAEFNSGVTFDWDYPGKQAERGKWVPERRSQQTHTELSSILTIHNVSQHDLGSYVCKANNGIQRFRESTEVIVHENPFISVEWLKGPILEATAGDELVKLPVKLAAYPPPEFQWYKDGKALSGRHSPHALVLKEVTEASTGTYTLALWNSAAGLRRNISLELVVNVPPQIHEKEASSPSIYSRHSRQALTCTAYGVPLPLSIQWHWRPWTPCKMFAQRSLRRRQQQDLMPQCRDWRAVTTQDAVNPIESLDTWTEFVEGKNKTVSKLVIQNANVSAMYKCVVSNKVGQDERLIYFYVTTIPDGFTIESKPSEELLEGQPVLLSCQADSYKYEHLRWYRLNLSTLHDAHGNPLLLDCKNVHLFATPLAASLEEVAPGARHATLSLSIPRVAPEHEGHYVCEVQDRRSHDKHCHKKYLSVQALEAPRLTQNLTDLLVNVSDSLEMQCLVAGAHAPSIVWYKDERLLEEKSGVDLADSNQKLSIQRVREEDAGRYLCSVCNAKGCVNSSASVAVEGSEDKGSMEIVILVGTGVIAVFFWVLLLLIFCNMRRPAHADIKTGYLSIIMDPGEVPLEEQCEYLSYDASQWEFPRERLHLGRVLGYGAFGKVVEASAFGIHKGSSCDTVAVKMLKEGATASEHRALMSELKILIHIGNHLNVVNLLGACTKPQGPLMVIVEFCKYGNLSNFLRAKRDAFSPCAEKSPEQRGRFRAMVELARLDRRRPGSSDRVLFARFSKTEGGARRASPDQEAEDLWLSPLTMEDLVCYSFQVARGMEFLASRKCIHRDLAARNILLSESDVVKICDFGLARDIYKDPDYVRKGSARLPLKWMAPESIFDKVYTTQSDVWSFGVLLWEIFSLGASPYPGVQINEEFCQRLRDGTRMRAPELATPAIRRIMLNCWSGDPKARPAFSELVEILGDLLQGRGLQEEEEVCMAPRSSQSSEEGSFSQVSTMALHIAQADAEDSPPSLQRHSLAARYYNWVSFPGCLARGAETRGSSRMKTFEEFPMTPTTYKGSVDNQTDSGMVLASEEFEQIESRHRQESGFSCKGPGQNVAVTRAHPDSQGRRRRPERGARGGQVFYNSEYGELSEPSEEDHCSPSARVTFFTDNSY
Vascular endothelial growth factor receptor 1 (Homo sapiens), sequence (P17948 whole entry): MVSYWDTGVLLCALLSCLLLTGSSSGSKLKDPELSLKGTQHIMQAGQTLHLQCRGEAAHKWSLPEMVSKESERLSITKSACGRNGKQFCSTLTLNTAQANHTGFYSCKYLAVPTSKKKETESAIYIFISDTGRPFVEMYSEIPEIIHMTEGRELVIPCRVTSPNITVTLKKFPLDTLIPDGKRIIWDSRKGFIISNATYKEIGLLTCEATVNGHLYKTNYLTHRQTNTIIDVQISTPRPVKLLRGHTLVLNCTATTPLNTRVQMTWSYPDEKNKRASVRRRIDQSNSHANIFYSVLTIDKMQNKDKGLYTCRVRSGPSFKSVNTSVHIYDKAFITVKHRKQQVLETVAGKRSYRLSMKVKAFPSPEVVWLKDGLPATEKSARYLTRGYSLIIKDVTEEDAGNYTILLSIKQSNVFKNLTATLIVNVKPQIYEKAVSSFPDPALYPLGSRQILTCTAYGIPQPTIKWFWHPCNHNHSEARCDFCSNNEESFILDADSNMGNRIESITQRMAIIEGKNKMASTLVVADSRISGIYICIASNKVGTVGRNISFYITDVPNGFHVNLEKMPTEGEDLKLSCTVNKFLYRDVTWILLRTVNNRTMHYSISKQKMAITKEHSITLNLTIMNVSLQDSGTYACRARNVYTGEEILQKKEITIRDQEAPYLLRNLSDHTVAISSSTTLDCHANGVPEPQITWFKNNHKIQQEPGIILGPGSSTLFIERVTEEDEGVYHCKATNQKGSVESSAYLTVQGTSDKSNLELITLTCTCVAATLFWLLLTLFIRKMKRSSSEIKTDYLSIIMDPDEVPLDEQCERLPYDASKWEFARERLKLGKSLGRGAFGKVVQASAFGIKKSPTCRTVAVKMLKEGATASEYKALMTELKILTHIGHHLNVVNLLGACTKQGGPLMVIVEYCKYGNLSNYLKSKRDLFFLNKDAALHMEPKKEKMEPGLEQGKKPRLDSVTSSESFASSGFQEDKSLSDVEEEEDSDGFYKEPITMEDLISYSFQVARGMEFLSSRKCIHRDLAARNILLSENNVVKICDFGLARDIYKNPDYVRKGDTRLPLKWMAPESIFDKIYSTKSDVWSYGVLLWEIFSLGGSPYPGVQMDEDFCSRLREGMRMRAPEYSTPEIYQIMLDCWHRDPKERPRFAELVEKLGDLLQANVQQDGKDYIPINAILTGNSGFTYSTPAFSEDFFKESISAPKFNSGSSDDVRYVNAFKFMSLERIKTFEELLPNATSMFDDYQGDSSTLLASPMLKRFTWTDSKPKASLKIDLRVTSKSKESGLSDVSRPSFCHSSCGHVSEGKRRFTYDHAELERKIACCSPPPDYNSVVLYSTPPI
MAP kinase-activated protein kinase 2 (Homo sapiens), sequence (P49137 whole entry, looked up): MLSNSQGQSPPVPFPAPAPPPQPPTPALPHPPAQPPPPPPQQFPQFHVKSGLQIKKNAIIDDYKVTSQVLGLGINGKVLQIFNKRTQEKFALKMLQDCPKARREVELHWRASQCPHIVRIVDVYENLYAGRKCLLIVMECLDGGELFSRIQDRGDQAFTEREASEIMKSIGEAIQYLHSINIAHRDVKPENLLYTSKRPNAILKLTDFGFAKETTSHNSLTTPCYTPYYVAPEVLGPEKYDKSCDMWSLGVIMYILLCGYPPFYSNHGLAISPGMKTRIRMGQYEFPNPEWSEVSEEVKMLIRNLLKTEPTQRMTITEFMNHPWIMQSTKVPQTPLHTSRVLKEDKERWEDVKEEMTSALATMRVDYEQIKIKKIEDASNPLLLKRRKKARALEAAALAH
Serine/threonine-protein kinase PLK3 (Homo sapiens), sequence (Q9H4B4 whole entry, looked up): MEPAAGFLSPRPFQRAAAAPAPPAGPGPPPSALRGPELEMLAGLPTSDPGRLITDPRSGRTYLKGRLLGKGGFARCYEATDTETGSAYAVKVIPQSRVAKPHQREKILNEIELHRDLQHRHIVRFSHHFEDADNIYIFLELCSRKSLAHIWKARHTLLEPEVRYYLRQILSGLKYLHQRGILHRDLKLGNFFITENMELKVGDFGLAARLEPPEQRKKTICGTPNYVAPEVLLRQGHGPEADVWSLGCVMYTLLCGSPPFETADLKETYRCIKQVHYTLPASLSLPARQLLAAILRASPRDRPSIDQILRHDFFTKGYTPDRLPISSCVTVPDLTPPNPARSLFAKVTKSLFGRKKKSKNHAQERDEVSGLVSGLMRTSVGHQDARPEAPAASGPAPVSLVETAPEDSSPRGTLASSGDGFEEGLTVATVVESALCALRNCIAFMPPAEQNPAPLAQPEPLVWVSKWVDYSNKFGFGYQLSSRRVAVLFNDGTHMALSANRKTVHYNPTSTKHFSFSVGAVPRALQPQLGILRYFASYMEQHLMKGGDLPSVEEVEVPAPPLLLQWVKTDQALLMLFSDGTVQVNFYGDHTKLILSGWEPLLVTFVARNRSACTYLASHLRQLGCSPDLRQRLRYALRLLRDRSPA

With `O=C(NCCCNc1nc(Nc2cccc(NC(=O)N3CCCC3)c2)ncc1I)c1cccs1`, the inhibition in assay [1] came to 34%; in assay [2], 79%; in assay [3], 29%; in assay [4] it was 52%; in assay [5], 6%; in assay [6] it was 69%. For the same compound, the inhibition in assay [7] was 2%; in assay [8], 70%; in [9], 2%; in assay [10] it was 46%; in assay [11], 9%; in assay [12], 10%. The inhibition in assay [13] is 51%.

For the compound `COc1ccccc1N1CCN(c2ncnc3[nH]nc(Br)c23)CC1`, the inhibition was found to be 27% in assay [1]; 16% in [2]; 11% in [3]; 20% in [4]; 2% in assay [5]; 21% in assay [6]. Also, the inhibition in assay [7] is 27%; in assay [8] it was 45%; in assay [9], -5%; in assay [10], 14%; in assay [11] it was 10%; in assay [12], 8%. Besides, the inhibition in assay [13] was determined as 27%.

Regarding `Cc1n[nH]c2ccc(-c3cncc(OC[C@@H](N)Cc4c[nH]c5ccccc45)c3)cc12`, the inhibition in assay [1] was -1%; in [2], 80%; in [3], 0%; in assay [4], -2%; in assay [5], 11%; in assay [6], 71%. The inhibition in assay [7] was 76%; in assay [8], 1%; in [9], 3%; in assay [10] it was 14%; in assay [11] it was 3%; in assay [12] it was -6%. The inhibition in [13] stood at 7%.
